Measured values from article PMC5295499 (Bioorganic & medicinal chemistry letters, 2016).
Entries after “also recorded” stand apart in the source; their conditions may differ.

Key:
[1] = system: MDM2-Luc exon-skipping reporter; experiment: MDM2-Luc triple exon-skipping luciferase reporter assay; format: cell-based
In short: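 Stable cell line expressing the triple exon-skipping luciferase construct. Exon skipping induced by SF3B1-targeted splicing modulators switches on luciferase, so luminescence is the read-out. The assay was used to screen a library of 830 known drugs and 4359 bioactive compounds.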

[2] = target: T1, Flt3 (Homo sapiens, UniProt P36888); experiment: Kinase profiling screen, Flt3; format: biochemical; conditions: 1 μM, in duplicate
T1 sequence (P36888 27-993): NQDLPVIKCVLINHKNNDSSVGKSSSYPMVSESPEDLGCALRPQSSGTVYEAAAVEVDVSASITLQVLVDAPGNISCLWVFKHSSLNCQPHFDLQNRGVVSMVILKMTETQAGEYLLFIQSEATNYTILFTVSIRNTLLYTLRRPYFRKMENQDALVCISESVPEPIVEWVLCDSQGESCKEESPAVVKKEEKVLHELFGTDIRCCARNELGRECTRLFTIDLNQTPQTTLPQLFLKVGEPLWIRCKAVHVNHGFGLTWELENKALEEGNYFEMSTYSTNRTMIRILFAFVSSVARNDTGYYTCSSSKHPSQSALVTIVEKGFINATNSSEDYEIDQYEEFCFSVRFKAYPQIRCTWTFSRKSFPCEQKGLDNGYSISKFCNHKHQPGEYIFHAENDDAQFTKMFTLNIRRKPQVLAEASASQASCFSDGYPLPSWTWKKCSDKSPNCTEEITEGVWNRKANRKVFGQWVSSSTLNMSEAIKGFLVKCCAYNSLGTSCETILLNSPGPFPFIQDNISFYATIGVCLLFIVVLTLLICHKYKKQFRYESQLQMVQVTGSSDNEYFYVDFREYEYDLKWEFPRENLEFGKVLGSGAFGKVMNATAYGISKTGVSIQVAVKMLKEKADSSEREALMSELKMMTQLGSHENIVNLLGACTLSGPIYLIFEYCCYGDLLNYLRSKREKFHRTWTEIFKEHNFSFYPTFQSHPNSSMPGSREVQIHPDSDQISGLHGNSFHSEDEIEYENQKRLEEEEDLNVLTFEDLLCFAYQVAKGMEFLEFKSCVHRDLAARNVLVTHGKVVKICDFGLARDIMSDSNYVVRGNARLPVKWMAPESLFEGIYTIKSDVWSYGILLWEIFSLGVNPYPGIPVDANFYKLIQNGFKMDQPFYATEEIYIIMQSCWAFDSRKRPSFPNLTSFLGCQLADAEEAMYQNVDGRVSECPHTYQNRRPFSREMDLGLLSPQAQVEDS

[3] = target: Src(1-530) (Homo sapiens, UniProt P12931); experiment: Kinase profiling screen, Src; format: biochemical; conditions: 1 μM, in duplicate
Sequence of Src(1-530) (P12931 1-530): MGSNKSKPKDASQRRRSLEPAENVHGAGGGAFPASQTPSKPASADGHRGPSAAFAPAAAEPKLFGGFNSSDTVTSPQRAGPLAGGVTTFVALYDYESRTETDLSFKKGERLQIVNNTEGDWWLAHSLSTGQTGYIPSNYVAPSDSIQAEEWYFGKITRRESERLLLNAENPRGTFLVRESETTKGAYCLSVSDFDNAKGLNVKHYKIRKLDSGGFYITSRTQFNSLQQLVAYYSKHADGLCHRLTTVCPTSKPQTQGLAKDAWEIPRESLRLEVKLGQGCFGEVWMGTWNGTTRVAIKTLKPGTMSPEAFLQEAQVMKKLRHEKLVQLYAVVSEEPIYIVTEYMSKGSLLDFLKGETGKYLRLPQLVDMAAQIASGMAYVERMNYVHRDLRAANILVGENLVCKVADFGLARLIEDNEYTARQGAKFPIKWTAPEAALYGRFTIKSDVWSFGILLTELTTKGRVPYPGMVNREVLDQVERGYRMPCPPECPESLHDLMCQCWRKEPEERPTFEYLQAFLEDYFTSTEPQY

[4] = target: CLK2 (Homo sapiens, UniProt P49760); experiment: CLK2 biochemical enzyme inhibition; conditions: 20 versus its enantiomer 21
Sequence of CLK2 (P49760 whole entry): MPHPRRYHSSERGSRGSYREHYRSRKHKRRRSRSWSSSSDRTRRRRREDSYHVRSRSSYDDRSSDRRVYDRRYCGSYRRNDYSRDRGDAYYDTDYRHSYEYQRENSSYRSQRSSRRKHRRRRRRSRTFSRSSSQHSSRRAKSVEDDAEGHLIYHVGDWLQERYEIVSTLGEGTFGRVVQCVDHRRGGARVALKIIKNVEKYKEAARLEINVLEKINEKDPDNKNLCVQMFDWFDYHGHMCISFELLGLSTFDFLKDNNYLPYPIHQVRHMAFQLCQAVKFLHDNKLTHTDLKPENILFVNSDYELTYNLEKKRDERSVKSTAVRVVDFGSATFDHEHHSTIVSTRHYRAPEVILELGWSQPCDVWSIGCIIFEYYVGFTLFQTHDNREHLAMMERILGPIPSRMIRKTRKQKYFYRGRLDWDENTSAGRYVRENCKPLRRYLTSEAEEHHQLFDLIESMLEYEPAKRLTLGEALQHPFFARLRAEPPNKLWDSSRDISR

[5] = target: CLK1 (Homo sapiens, UniProt P49759); experiment: CLK1 biochemical enzyme inhibition; conditions: screened for CLK1 activity, data not shown
Sequence of CLK1 (P49759 whole entry): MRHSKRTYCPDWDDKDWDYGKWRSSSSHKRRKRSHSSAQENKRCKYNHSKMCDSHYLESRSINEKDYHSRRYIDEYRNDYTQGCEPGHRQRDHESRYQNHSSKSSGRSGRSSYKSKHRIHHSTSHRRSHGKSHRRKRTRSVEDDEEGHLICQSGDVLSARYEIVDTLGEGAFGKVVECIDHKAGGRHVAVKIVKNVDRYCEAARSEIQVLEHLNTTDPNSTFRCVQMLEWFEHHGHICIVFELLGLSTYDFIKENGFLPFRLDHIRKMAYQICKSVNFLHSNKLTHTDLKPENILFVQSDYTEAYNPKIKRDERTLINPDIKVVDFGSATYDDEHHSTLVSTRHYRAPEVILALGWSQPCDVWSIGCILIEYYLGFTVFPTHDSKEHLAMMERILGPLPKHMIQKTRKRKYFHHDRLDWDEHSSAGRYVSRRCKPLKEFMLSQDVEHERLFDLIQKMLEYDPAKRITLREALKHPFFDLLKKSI

[6] = Solubility; format: physicochemical; conditions: data not shown
[7] = target: CDK4 (Homo sapiens, UniProt P11802); experiment: CDK4 biochemical enzyme inhibition; conditions: read-out: CDK4 IC50
Sequence of CDK4 (P11802 whole entry): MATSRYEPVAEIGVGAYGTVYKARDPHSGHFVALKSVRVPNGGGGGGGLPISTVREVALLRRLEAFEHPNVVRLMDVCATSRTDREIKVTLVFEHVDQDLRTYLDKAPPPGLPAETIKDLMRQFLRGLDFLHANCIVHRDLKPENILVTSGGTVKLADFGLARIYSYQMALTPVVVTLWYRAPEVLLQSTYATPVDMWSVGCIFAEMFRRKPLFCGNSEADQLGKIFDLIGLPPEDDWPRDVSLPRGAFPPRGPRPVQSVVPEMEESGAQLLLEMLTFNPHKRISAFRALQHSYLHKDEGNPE
Sequence of CDK4 (P30281 whole entry partner): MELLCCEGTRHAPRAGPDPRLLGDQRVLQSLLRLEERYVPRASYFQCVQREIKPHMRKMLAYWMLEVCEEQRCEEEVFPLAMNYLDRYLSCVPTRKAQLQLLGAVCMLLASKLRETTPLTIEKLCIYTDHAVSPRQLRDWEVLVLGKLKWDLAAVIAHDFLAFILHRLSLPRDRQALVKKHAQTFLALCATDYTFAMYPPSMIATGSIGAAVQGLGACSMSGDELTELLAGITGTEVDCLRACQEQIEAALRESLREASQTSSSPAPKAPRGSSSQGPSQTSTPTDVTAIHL

[8] = target: Plk1 (Homo sapiens, UniProt P53350); experiment: Kinase profiling screen, Plk1; format: biochemical; conditions: 1 μM, in duplicate
Sequence of Plk1 (P53350 whole entry): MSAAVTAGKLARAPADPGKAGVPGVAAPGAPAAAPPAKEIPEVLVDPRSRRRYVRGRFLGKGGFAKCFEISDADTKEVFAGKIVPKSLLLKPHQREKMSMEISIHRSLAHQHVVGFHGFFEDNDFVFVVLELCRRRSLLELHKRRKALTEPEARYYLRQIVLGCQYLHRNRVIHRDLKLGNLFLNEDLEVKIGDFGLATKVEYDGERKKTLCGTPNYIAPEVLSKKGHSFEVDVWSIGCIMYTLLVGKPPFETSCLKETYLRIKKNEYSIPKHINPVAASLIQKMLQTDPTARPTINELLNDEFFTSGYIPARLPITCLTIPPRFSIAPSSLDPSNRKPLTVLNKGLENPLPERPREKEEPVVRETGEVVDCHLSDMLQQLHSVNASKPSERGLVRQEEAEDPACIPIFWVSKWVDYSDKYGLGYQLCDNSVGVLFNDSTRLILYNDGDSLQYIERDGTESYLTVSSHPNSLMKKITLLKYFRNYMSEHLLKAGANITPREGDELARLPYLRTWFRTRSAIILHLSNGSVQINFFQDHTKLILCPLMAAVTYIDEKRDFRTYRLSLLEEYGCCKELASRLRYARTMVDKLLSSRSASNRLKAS

COC(=O)c1c(/C(C#N)=C\N)c2ccc(Cl)c(Cl)c2n1C [KH-CB19, reference compound]
activity in the MDM2-Luc assay [1]: modest activity; also recorded: barely passes the minimal hit criteria

COc1ccc2c(C)nc(Nc3nc(C)c(C)c(O)n3)nc2c1 [Madrasin, reference compound]
activity in the MDM2-Luc assay at 10 μM [1]: neither compound showed significant activity

CC(C)n1cnc2c(Nc3cccc(Cl)c3)nc(N[C@@H]3CCCC[C@@H]3N)nc21 [Compound 9]
activity in the MDM2-Luc assay [1]: strong luciferase response
off-target activity against Flt3 [2]: some significant off-target activity
off-target activity against Src(1-530) [3]: some significant off-target activity

CC(C)n1cnc2c(Nc3cc(N)cc(Cl)c3)nc(N[C@H]3CCCC[C@@H]3N)nc21 [Compound 20]
potency difference between enantiomers for CLK2 [4]: > 10 fold

CC(C)n1cnc2c(Nc3cccc(Cl)c3)nc(N[C@H]3CCCC[C@H]3N)nc21 [Compound 10]
activity in the MDM2-Luc assay [1]: strong luciferase response

COCCNc1nc(Nc2cccc(Cl)c2)c2ncn(C(C)C)c2n1 [Compound 13]
activity in the MDM2-Luc assay [1]: dramatically reduced activity
activity in the CLK assay [5]: active
solubility [6]: very poor solubility

CC(=O)Nc1cc(Cl)cc(Nc2nc(N[C@@H]3CCCC[C@@H]3N)nc3c2ncn3C(C)C)c1 [Compound 15]
activity in the MDM2-Luc assay [1]: strong MDM2-Luc activity; also recorded: strong luciferase response

CCn1cnc2c(Nc3cccc(Cl)c3)nc(N[C@@H]3CCCC[C@@H]3NC(C)=O)nc21 [Compound 12]
activity in the MDM2-Luc assay at 10 μM [1]: completely abrogated all activity

CC(=O)Nc1cc(Cl)cc(Nc2nc(N[C@@H]3CCCC[C@@H]3N)nc3c2ncn3C(C)C)c1 [Compound 18]
IC50 [7]: 611 nM

CC(C)n1ccc2c(Nc3cccc(Cl)c3)nc(N[C@H]3CCCC[C@H]3N)nc21 [Compound 11]
activity in the MDM2-Luc assay at 10 μM [1]: completely abrogated all activity

CC(C)n1cnc2c(Nc3cc(N)cc(Cl)c3)nc(N[C@@H]3CCCC[C@@H]3N)nc21 [Compound 14]
activity in the MDM2-Luc assay [1]: strong MDM2-Luc activity; also recorded: strong luciferase response
off-target activity against Flt3 [2]: off-target activity
off-target activity against Src(1-530) [3]: off-target activity
off-target activity against Plk1 [8]: off-target activity
